# Measured values published in ChEMBL document CHEMBL1142944, “Synthesis and biological evaluation of selective aromatase expression regulators in breast cancer cells” (J Med Chem, 2007).
# Activity calls are given as the source filed them. The rule behind the calls is not given here.
# Columns and labels:
# SK-BR-3 [1] = assay: Decrease in CYP19 gene expression in SK-BR-3 cells at 5 uM; assay type: functional, cell-based; details: Homo sapiens
# In short: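 SK-BR-3 cells grown to subconfluency, switched to defined DMEM/F12 medium (human albumin, transferrin, insulin), then exposed 24 h at 5 µM. Total RNA by TRIzol, DNase I-treated, reverse-transcribed with random hexamers (Superscript II, 42 °C 50 min). Taqman real-time PCR with 600 nM CYP19 primers, 50 cycles. CYP19 normalized to 18S rRNA, n = 9, unpaired t test vs control.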
# SK-BR-3 [2] = assay: Induction of apoptosis in SK-BR-3 cells at 5 uM; assay type: functional, cell-based; details: Homo sapiens
# In short: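 Cells plated at 0.5 × 10⁴ to 1 × 10⁴ per well in custom medium and left to adhere overnight. Treated 24 h at 5 µM in defined medium, triplicate. After fixation, DNA in apoptotic cells denatured by formamide plus heat. Single-stranded DNA detected by monoclonal antibody ELISA with ABTS, absorbance at 405 nm.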
SMILES,Activity (SK-BR-3 [1]),Activity (SK-BR-3 [2])
CN(c1ccc([N+](=O)[O-])cc1OCc1ccccc1)S(C)(=O)=O,Active,inactive
CS(=O)(=O)Nc1ccc([N+](=O)[O-])cc1OCCc1ccccc1,inactive,–
CN(c1ccc([N+](=O)[O-])cc1OCc1ccc([N+](=O)[O-])cc1)S(C)(=O)=O,Active,inactive
Cc1ccc(COc2cc([N+](=O)[O-])ccc2N(C)S(C)(=O)=O)cc1,–,inactive
CN(c1ccc([N+](=O)[O-])cc1OCc1ccc(F)cc1)S(C)(=O)=O,Active,inactive
CN(c1ccc([N+](=O)[O-])cc1OCc1ccc2ccccc2c1)S(C)(=O)=O,Active,inactive
CN(c1ccc([N+](=O)[O-])cc1OCc1ccccc1-c1ccccc1)S(C)(=O)=O,Active,inactive
